Source: ChEMBL document CHEMBL1152777, “Potent non-benzoquinone ansamycin heat shock protein 90 inhibitors from genetic engineering of Streptomyces hygroscopicus” (J Med Chem, 2009)
Active and inactive are the calls of the source. The rule behind the calls is not given here.

Assays:
SK-BR-3 [1] = experiment: Cytotoxicity against human SKBR3 cells after 72 hrs in presence of NQO1 inhibitor dicoumarol; format: functional, cell-based; settings: SK-BR-3, 72 h
How it was run: (§1)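 Viability was read by CellTiter-Glo luminescent assay. Values are means of three independent determinations.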

MCF7 [2] = experiment: Cytotoxicity against human MCF7 cells after 72 hrs; format: functional, cell-based; settings: MCF7, 72 h; how it was run: as §1
SK-OV-3 = experiment: Cytotoxicity against human SKOV3 cells after 72 hrs; format: functional, cell-based; settings: SK-OV-3, 72 h; how it was run: as §1
SK-BR-3 [3] = experiment: Cytotoxicity against human SKBR3 cells after 72 hrs; format: functional, cell-based; settings: SK-BR-3, 72 h; how it was run: as §1
HCT-116 = experiment: Cytotoxicity against human HCT116 cells after 72 hrs; format: functional, cell-based; settings: HCT-116, 72 h; how it was run: as §1
[4] = Cytotoxicity against NQ01-deficient human MDA468 cells after 72 hrs; format: functional, cell-based; settings: MDA-MB-468, 72 h; how it was run: as §1
NCI-H596 = experiment: Cytotoxicity against NQ01-deficient human NCI-H596 cells after 72 hrs; format: functional, cell-based; settings: NCI-H596, 72 h; how it was run: as §1
MCF7 [5] = experiment: Cytotoxicity against human MCF7 cells after 72 hrs in presence of NQO1 inhibitor dicoumarol; format: functional, cell-based; settings: MCF7, 72 h; how it was run: as §1
Mus musculus [6] = experiment: Inhibition of HSP90 in human COLO205 tumor bearing nu/nu mouse assessed as reduction of ErbB2 protein level at 30 mg/kg, […] after 4 hrs by ELISA; format: functional, organism-based; parameters: dose 30 mg/kg
How it was run: (§2)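 COLO205 xenograft mice were given a single dose. Tumors were harvested 4 or 24 h later and tumor lysates assayed by ELISA for Hsp70 or ErbB2 protein levels. Vehicle-dosed mice served as comparison.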

Mus musculus [7] = experiment: Inhibition of HSP90 in human COLO205 tumor bearing nu/nu mouse assessed as induction of HSP70 expression at 30 mg/kg, […] after 4 hrs by ELISA; format: functional, organism-based; parameters: dose 30 mg/kg; how it was run: as §2
COLO 205 [8] = experiment: Antitumor activity against human COLO205 tumor bearing mouse assessed as reduction of tumor volume dosed intravenously once daily for 5 days with 2 day interval for total 13 doses; format: functional, organism-based
How it was run: (§3)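 COLO205 tumor-bearing mice received iv doses of vehicle or test agent (15, 30 or 90 mg/kg) daily for 5 days, then a 2-day holiday, for 13 doses in total. Groups had 10 mice each. Tumor growth was followed over the dosing period and compared with vehicle.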

Mus musculus [9] = experiment: Toxicity in human COLO205 tumor bearing nu/nu mouse assessed as body weight change at 30 mg/kg, iv administered once daily for 5 days with 2 day interval for total 13 doses; format: organism-based; parameters: dose 30 mg/kg, route intravenous; settings: in vivo
COLO 205 [10] = experiment: Antitumor activity against human COLO205 tumor bearing mouse assessed as reduction of tumor volume at 15 mg/kg, iv once daily for 5 days with 2 day interval for total 13 doses; format: functional, organism-based; parameters: dose 15 mg/kg; how it was run: as §3
Mus musculus [11] = experiment: Inhibition of HSP90 in human COLO205 tumor bearing nu/nu mouse assessed as induction of HSP70 expression at 30 mg/kg, […] after 24 hrs by ELISA; format: functional, organism-based; parameters: dose 30 mg/kg; how it was run: as §2
Mus musculus [12] = experiment: Inhibition of HSP90 in human COLO205 tumor bearing nu/nu mouse assessed as reduction of ErbB2 protein level at 30 mg/kg, iv after 24 hrs by ELISA
Mus musculus [13] = experiment: Toxicity in human COLO205 tumor bearing nu/nu mouse assessed as body weight change at 15 mg/kg, iv administered once daily for 5 days with 2 day interval for total 13 doses; format: organism-based; parameters: dose 15 mg/kg, route intravenous; settings: in vivo
COLO 205 [14] = experiment: Antitumor activity against human COLO205 tumor bearing mouse assessed as reduction of tumor volume at 30 mg/kg, iv administered once daily for 5 days with 2 day interval for total 13 doses; format: functional, organism-based; parameters: dose 30 mg/kg; how it was run: as §3
[15] = target: T1, Heat shock protein HSP 90-alpha (Homo sapiens, UniProt P07900); experiment: Binding affinity to human recombinant Hsp90alpha N-terminal domain by scintillation proximity assay
[16] = target: T1, Heat shock protein HSP 90-alpha; experiment: Binding affinity to human recombinant Hsp90alpha N-terminal domain by isothermal titration calorimetry
COLO 205 [17] = experiment: Antitumor activity against human COLO205 tumor bearing mouse assessed as reduction of tumor volume at 90 mg/kg, iv administered once daily for 5 days with 2 day interval for total 13 doses; format: functional, organism-based; parameters: dose 90 mg/kg; how it was run: as §3

CO[C@H]1/C=C\C=C(/C)C(=O)NC2=CC(=O)C(NCCN(C)C)=C(C[C@@H](C)C[C@H](OC)[C@H](O)[C@@H](C)/C=C(\C)[C@@H]1OC(N)=O)C2=O [ALVESPIMYCIN]
IC50 (SK-BR-3 [1]): 230 nM
IC50 (MCF7 [2]): 71 nM
IC50 (SK-OV-3): 122 nM
IC50 (SK-BR-3 [3]): 58 nM
IC50 (HCT-116): 57 nM
IC50 [4]: 1600 nM
IC50 (NCI-H596): 1100 nM
IC50 (MCF7 [5]): 862 nM

CO[C@H]1C[C@H](C)Cc2cc(cc(Cl)c2O)NC(=O)/C(C)=C/CC[C@H](OC)[C@@H](OC(N)=O)/C(C)=C/[C@H](C)[C@H]1O
Activity (Mus musculus [6]): Active
Activity (Mus musculus [7]): Active
Activity (COLO 205 [8]): Dose-dependent effect
IC50 (SK-OV-3): 141 nM
IC50 (HCT-116): 120 nM
Activity (Mus musculus [9]): Non-toxic
IC50 [4]: 89 nM
Activity (COLO 205 [10]): Active
Activity (Mus musculus [11]): Active
Activity (Mus musculus [12]): Active
Activity (Mus musculus [13]): Non-toxic
Activity (COLO 205 [14]): Active
Kd [15]: 50 nM

CO[C@H]1C[C@H](C)Cc2cc(ccc2O)NC(=O)/C(C)=C/CC[C@H](OC)[C@@H](OC(N)=O)/C(C)=C/[C@H](C)[C@H]1O
Kd [16]: 0.8 nM
IC50 (MCF7 [2]): 610 nM
IC50 (SK-BR-3 [3]): 835 nM
IC50 (HCT-116): 1050 nM
IC50 [4]: 420 nM
IC50 (NCI-H596): 1200 nM

CO[C@H]1/C=C\C=C(/C)C(=O)Nc2cc(Cl)c(O)c(c2O)C[C@@H](C)C[C@H](OC)[C@H](O)[C@@H](C)/C=C(\C)[C@@H]1OC(N)=O
IC50 (MCF7 [2]): 330 nM
IC50 (SK-OV-3): 350 nM
IC50 (SK-BR-3 [3]): 394 nM
IC50 (HCT-116): 422 nM
IC50 [4]: 443 nM
IC50 (NCI-H596): 710 nM

C=CCNC1=C2C[C@@H](C)C[C@H](OC)[C@H](O)[C@@H](C)/C=C(\C)[C@H](OC(N)=O)[C@@H](OC)/C=C\C=C(/C)C(=O)NC(=CC1=O)C2=O [TANESPIMYCIN]
IC50 (SK-BR-3 [1]): 410 nM
IC50 (MCF7 [2]): 58 nM
IC50 (SK-OV-3): 240 nM
IC50 (SK-BR-3 [3]): 44 nM
Activity (COLO 205 [17]): Active
IC50 (HCT-116): 202 nM
IC50 [4]: 1500 nM
Activity (COLO 205 [10]): Active
IC50 (NCI-H596): 1600 nM
IC50 (MCF7 [5]): 662 nM

CO[C@H]1C[C@H](C)Cc2cccc(c2)NC(=O)/C(C)=C/CC[C@H](OC)[C@@H](OC(N)=O)/C(C)=C/[C@H](C)[C@H]1O
Kd [16]: 5.4 nM
IC50 (MCF7 [2]): 139 nM
IC50 (SK-OV-3): 320 nM
IC50 (SK-BR-3 [3]): 96 nM
IC50 (HCT-116): 240 nM
IC50 [4]: 190 nM
IC50 (NCI-H596): 390 nM

CO[C@H]1/C=C\C=C(/C)C(=O)Nc2ccc(O)c(c2)C[C@@H](C)C[C@H](OC)[C@H](O)[C@@H](C)/C=C(\C)[C@@H]1OC(N)=O
Kd [16]: 2.5 nM
IC50 (SK-BR-3 [3]): 83 nM
IC50 (HCT-116): 179 nM
IC50 [4]: 160 nM
IC50 (NCI-H596): 325 nM
